According to the M2OR odorant receptor database:
Substitutions are numbered along the chain they refer to.

Experiments:
Conditions in all cases: stereoisomer not certain
[1] = biological target: T1, OR5C1 (Homo sapiens) (UniProt Q8NGR4)
T1 sequence (whole entry): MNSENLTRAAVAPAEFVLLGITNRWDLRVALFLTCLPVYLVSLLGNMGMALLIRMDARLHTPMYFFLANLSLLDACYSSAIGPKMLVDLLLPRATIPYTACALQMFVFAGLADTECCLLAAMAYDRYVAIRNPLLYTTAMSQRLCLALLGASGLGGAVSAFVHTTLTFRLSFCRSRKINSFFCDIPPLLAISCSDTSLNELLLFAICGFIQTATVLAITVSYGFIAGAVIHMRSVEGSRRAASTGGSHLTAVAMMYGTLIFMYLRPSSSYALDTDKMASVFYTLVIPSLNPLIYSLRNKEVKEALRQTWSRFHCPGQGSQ
Method in brief: (§1)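 Assay methods differ from source to source, frequently being transient luciferase assays in mammalian cell lines. For each receptor–molecule pair, the label responsive (active) applies when the original authors judged the measured signal statistically different from baseline, and non-responsive (inactive) applies otherwise.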

[2] = biological target: T2, OR5D13 (Homo sapiens) (UniProt Q8NGL4)
T2 sequence (whole entry): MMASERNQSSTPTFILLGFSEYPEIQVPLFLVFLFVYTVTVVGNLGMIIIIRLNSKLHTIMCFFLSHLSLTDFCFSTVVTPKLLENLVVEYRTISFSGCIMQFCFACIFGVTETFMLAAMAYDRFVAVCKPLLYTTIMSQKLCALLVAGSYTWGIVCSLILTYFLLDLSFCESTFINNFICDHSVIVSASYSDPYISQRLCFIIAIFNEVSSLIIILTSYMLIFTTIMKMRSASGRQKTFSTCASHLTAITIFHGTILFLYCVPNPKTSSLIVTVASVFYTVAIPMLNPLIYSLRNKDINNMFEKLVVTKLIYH
Method in brief: as §1

[3] = biological target: T3, OR5D14 (Homo sapiens) (UniProt Q8NGL3)
T3 sequence (whole entry): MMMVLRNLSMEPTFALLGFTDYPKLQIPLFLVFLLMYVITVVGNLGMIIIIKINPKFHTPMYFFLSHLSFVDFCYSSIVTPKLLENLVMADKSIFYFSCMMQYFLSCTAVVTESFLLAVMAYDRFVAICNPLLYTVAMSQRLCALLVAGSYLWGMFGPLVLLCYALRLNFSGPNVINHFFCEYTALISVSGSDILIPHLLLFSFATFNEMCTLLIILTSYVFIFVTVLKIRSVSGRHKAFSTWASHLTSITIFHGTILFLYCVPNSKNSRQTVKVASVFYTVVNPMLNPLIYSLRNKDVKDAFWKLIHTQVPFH
Method in brief: as §1

[4] = biological target: T4, OR5D16 (Homo sapiens) (UniProt Q8NGK9)
T4 sequence (whole entry): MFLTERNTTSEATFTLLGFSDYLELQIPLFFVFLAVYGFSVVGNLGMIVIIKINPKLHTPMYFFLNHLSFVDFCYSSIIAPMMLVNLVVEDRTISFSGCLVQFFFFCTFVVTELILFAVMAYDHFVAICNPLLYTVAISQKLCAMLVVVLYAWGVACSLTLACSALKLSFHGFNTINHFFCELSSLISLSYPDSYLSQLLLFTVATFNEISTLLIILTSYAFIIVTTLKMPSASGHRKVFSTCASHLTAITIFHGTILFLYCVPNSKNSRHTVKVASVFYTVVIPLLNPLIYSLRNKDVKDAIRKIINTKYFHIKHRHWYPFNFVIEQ
Method in brief: as §1

[5] = biological target: T5, OR5D18 (Homo sapiens) (UniProt Q8NGL1)
T5 sequence (whole entry): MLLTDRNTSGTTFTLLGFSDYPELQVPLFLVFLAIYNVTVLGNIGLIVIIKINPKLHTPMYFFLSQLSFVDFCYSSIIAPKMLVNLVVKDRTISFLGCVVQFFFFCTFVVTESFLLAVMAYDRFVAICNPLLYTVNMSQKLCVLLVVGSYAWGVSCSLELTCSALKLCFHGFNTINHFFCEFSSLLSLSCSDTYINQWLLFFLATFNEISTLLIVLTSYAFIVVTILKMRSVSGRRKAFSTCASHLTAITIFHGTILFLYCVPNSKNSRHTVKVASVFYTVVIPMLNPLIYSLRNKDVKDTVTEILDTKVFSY
Method in brief: as §1

[6] = biological target: T6, OR5F1 (Homo sapiens) (UniProt O95221)
T6 sequence (whole entry): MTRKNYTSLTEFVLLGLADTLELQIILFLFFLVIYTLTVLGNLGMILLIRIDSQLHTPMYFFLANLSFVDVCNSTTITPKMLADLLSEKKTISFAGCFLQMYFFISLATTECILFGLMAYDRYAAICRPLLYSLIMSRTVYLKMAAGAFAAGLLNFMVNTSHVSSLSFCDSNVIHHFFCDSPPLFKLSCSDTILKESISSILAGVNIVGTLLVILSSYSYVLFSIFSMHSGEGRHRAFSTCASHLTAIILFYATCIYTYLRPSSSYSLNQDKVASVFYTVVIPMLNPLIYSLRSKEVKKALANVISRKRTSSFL
Method in brief: as §1

[7] = biological target: T7, OR5H1 (Homo sapiens) (UniProt A6NKK0)
T7 sequence (whole entry): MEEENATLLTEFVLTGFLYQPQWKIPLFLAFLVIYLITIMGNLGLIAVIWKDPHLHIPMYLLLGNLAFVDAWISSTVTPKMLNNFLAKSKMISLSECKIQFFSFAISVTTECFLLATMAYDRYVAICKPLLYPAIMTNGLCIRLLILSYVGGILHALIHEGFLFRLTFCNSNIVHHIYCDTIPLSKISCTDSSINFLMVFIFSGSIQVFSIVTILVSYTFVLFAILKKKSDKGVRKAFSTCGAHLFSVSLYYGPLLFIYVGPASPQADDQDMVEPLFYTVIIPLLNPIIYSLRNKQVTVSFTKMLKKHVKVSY
Method in brief: as §1

[8] = biological target: T8, OR5H14 (Homo sapiens) (UniProt A6NHG9)
T8 sequence (whole entry): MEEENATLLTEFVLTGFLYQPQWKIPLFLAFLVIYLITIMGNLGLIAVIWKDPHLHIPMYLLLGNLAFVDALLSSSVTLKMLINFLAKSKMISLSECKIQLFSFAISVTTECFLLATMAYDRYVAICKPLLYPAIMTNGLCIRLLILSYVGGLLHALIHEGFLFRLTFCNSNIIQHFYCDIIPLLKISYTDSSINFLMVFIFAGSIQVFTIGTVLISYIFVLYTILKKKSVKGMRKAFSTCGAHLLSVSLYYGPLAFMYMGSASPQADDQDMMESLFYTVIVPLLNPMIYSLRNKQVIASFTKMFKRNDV
Method in brief: as §1

[9] = biological target: T9, OR5H15 (Homo sapiens) (UniProt A6NDH6)
T9 sequence (whole entry): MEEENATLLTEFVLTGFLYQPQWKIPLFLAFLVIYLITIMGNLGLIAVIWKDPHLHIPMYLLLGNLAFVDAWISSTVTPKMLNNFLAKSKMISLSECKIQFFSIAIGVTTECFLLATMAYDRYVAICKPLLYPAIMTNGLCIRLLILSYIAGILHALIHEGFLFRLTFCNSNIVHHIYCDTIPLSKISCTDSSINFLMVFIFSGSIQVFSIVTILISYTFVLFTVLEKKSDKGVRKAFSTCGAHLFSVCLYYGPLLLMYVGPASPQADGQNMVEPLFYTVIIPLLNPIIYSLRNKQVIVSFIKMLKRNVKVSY
Method in brief: as §1

[10] = tested on: T10, OR5BC C141R
T10 sequence (whole entry): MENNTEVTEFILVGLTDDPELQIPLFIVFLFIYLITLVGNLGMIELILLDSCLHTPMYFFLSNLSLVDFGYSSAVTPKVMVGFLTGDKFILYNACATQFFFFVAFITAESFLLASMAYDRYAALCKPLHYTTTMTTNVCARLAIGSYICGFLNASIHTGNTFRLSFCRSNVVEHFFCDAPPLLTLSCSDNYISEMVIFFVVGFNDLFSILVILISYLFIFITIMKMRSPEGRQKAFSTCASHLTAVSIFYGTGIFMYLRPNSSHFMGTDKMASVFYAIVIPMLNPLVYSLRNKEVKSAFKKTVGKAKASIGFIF
Method in brief: as §1

[11] = tested on: T11, OR5BH L80I I85M
T11 sequence (whole entry): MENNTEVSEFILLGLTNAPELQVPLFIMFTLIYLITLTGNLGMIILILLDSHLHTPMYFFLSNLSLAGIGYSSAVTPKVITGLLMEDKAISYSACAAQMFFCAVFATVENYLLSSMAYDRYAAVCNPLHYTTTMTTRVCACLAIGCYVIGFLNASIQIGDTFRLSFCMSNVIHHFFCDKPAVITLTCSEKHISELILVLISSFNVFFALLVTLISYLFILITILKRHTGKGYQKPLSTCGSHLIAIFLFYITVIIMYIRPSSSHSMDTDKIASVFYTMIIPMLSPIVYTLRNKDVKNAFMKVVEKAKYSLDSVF
Method in brief: as §1

[12] = tested on: T12, OR5BH L80I
T12 sequence (whole entry): T11 sequence (whole entry) with M85I
Method in brief: as §1

[13] = tested on: T13, OR5DD C62Y
T13 sequence (whole entry): T2 sequence (whole entry) with C62Y
Method in brief: as §1

[14] = tested on: T14, OR5DE S249A L290P
T14 sequence (whole entry): T3 sequence (whole entry) with S249A, L290P
Method in brief: as §1

[15] = tested on: T15, OR5DG A156T
T15 sequence (whole entry): T4 sequence (whole entry) with A156T
Method in brief: as §1

[16] = tested on: T16, OR5DI
T16 sequence (whole entry): T5 sequence (whole entry) with N136D
Method in brief: as §1

[17] = tested on: T17, OR5F1
T17 sequence (whole entry): T6 sequence (whole entry) with S294N
Method in brief: as §1

[18] = tested on: T18, OR5H1 F17L A30T H56Q
T18 sequence (whole entry): T7 sequence (whole entry) with F17L, A30T, H56Q
Method in brief: as §1

[19] = tested on: T19, OR5H1 T181N
T19 sequence (whole entry): T7 sequence (whole entry) with T181N
Method in brief: as §1

[20] = biological target: OR5G3 (Homo sapiens) (UniProt P0C626)
Sequence of OR5G3 (Homo sapiens) (P0C626 whole entry): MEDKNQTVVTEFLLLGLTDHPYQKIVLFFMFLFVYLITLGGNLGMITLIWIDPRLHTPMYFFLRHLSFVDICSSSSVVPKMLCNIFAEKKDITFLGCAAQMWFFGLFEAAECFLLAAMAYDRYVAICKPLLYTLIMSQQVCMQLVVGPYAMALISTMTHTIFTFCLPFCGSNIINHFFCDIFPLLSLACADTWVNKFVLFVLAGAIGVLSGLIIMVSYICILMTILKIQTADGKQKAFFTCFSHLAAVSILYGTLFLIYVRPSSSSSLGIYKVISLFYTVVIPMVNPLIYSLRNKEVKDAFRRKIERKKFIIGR
Method in brief: as §1

Measured: odorant receptor agonist call

CC(CO)CS (centres undefined)
inactive: [1] | [2] | [3] | [4] | [5] | [6] | [7] | [8] | [9]

Cc1cnc(C)c(C)n1
not listed: [20]
inactive: all other assays above

CCCCCC(=O)C(C)C(C)=O (centres undefined)
inactive: [1] | [2] | [3] | [4] | [5] | [6] | [7] | [8] | [9]

CC1=C(O)C(=O)C(C)O1 (centres undefined)
not listed: [20]
inactive: all other assays above

CC1=C(O)C(=O)OC1C (centres undefined)
not listed: [20]
inactive: all other assays above

CC1CCCCCCCCCCCCC(=O)C1 (centres undefined)
inactive: [1] | [2] | [3] | [4] | [5] | [6] | [20] | [8] | [9]

CC1=NC(C)C(C)S1 (centres undefined)
not listed: [20]
inactive: all other assays above

CCC1OC(C)=C(O)C1=O (centres undefined)
not listed: [20]
inactive: all other assays above

CC(=O)c1c(C)c([N+](=O)[O-])c(C(C)(C)C)c([N+](=O)[O-])c1C
inactive: [1] | [2] | [3] | [4] | [5] | [6] | [20] | [8] | [9]

CCC1OC(=O)C(O)=C1C (centres undefined)
not listed: [20]
inactive: all other assays above

CCCCC(S)C(C)CO (centres undefined)
inactive: [1] | [2] | [3] | [4] | [5] | [6] | [7] | [8] | [9]

CCC(S)C(C)CO (centres undefined)
inactive: [1] | [2] | [3] | [4] | [5] | [6] | [7] | [8] | [9]

CCCC(S)CCOC(C)=O (centres undefined)
not listed: [20]
inactive: all other assays above

CCCCCCC=CCCC=O
not listed: [19] | [20]
inactive: all other assays above

CCCCCC(S)C(C)CO (centres undefined)
inactive: [1] | [2] | [3] | [4] | [5] | [6] | [7] | [8] | [9]
